In brackets after ≈: the same amount, converted by molar mass. Non-standard residues stand in square brackets, D forms with d. Residues, ends and D or L forms follow the SMILES beside them. ξ: configuration not given here. *: point of attachment. X1 = COC(=O)/C=C/[C@H](CCC(N)=O)N*; ξE = NC(CCC(=O)O)C(=O)O; Boc = CC(C)(C)OC(=O)*; OtBu = CC(C)(C)O*
What was measured:
HeLa = test: Antiviral activity measured in cell culture assay, inhibiting plaque formation by 50% at subumolar concentrations.; type: functional, cell-based; conditions: Homo sapiens
Procedure, shortened: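 HeLa monolayers (confluent) were infected with HRV-14 at 100 PFU/plate. After 30 min adsorption they were overlaid with maintenance medium containing 0.5% agarose plus compound at various concentrations, then held 48 h at 35 °C. Cells were formalin-fixed and crystal violet-stained. Duplicate plaque counts were converted to percent of control and the IC50 interpolated. Runs were repeated 2–3 times, the highest interpolated IC50 reported, and enviroxime was included as control.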

[1] = target: T1, Human rhinovirus A protease (Human rhinovirus sp.) (UniProt Q4U254); test: Percent inhibition of HRV-14 3C protease was measured at a concentration of 1 ug/mL
T1 sequence (whole entry): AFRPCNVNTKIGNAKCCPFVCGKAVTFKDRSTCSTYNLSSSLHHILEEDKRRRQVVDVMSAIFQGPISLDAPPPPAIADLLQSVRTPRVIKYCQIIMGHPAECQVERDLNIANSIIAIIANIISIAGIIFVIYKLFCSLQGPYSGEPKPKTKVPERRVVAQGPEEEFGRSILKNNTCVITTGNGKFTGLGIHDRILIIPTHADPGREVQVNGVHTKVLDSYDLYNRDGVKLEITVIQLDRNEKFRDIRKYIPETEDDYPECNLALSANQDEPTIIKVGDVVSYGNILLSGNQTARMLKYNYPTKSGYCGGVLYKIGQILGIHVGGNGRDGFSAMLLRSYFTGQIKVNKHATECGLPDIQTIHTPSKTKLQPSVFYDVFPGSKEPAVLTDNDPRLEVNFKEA

[2] = target: T1, Human rhinovirus A protease (Human rhinovirus sp.); test: Percent inhibition of HRV-14 3C protease was measured at a concentration of 100 ug/mL(average of duplicates which agreed within +/- 10%)
[3] = target: T1, Human rhinovirus A protease (Human rhinovirus sp.); test: Percent inhibition of HRV-14 3C protease was measured at a concentration of 5 ug/mL (average of duplicates which agreed within +/- 10%)

Compound	IC50 (HeLa) [µg/mL]	inhibition [1] [%]	inhibition [2] [%]	inhibition [3] [%]
CCOC(=O)/C=C/[C@H](CCC(N)=O)NC(=O)[C@H](Cc1ccccc1)NC(=O)[C@H](CC(C)C)NC(=O)[C@@H](NC(=O)OC(C)(C)C)C(C)C	0.41 (≈ 0.621 µM)	100		
CCOC(=O)/C=C/C(CCC(N)=O)NC(=O)OC(C)(C)C (stereo not given)	> 10		27	
COC(=O)/C=C/[C@H](CCC(N)=O)NC(=O)[C@H](Cc1ccccc1)NC(=O)[C@H](CC(C)C)NC(=O)[C@@H](NC(=O)OCc1ccccc1)C(C)C	0.93 (≈ 1.37 µM)	100		
CCOC(=O)/C=C/C(CCC(N)=O)NC(=O)OCc1ccccc1 (stereo not given)	> 10		18	
COC(=O)/C=C/[C@H](CCC(N)=O)NC(=O)[C@H](Cc1ccccc1)NC(=O)[C@H](CC(C)C)NC(=O)[C@@H](NC(=O)OC(C)(C)C)C(C)C	0.74 (≈ 1.15 µM)	100		
COC(=O)/C=C/[C@H](CCC(N)=O)NC(=O)[C@H](Cc1ccccc1)NC(=O)[C@H](CC(C)C)NC(=O)[C@@H](NC(=O)C(CCC(=O)OC(C)(C)C)NC(=O)OC(C)(C)C)C(C)C (stereo not given in full) (Boc-[ξE](OtBu)VLF-X1)	4.5 (≈ 5.42 µM)	100		
COC(=O)/C=C/C(CCC(N)=O)NC(=O)OC(C)(C)C (stereo not given)			18	
CC(C)C[C@H](NC(=O)[C@@H](NC(=O)OC(C)(C)C)C(C)C)C(=O)N[C@@H](Cc1ccccc1)C(=O)N[C@H](/C=C/C(=O)O)CCC(N)=O	> 10	43		
COC(=O)/C=C/C(CCC(N)=O)NC(=O)C(Cc1ccccc1)NC(=O)OCc1ccccc1 (stereo not given)	3.2 (≈ 6.84 µM)			51
COC(=O)/C=C/C(CCC(N)=O)NC(=O)C(Cc1ccccc1)NC(=O)OC(C)(C)C (stereo not given)	> 10		42	
COC(=O)/C=C/[C@H](CCC(N)=O)NC(=O)[C@H](Cc1ccccc1)NC(=O)[C@H](CC(C)C)NC(=O)[C@H](NC(=O)[C@@H](N)CCC(=O)O)C(C)C		100		
COC(=O)/C=C/[C@H](CCC(N)=O)NC(=O)[C@H](Cc1ccccc1)NC(=O)[C@H](CC(C)C)NC(=O)[C@@H](NC(=O)[C@@H](N)CCC(=O)O)C(C)C	> 10			
CCOC(=O)/C=C/C(CCC(N)=O)NC(=O)C(Cc1ccccc1)NC(=O)OC(C)(C)C (stereo not given)	> 10		39	
NC(=O)CCC(/C=C/S(=O)(=O)c1ccccc1)NC(=O)C(Cc1ccccc1)NC(=O)OCc1ccccc1 (stereo not given)	> 10		42	

Source: ChEMBL document CHEMBL1131017, “Synthesis and evaluation of peptidyl Michael acceptors that inactivate human rhinovirus 3C protease and inhibit virus replication” (J Med Chem, 1998)
